Laboratory results from ChEMBL document CHEMBL1145694, “In vitro evaluation of antifungal properties of 8.O.4'-neolignans” (1997).
In brackets after ≈: the same amount, converted by molar mass. Activity calls are given as the source filed them. No cut-off for these calls is given here.

What was measured:
Candida albicans = test: Antifungal activity against Candida albicans ATCC 10231 up to 250 ug/mL by agar dilution method; format: functional, organism-based
In short: (§1)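 Agar dilution in Saboureaud-chloramphenicol agar wells. Test agents from DMSO stocks were serially diluted twofold to final 0.10–250 µg/mL, with DMSO ≤2% final. Each well got 5 µL of yeast cell or spore suspension (spores at 10⁶ CFU/mL). Ketoconazole and amphotericin B served as positive controls, with a drug-free blank. Plates were held at 30 °C for 24, 48 or 72 h, set by control growth. MIC = lowest concentration with no visible growth.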

Saccharomyces cerevisiae = test: Antifungal activity against Saccharomyces cerevisiae ATCC 9763 up to 250 ug/mL by agar dilution method; format: functional, organism-based; in short: as §1
Cryptococcus neoformans = test: Antifungal activity against Cryptococcus neoformans ATCC 32264 up to 250 ug/mL by agar dilution method; format: functional, organism-based; in short: as §1
Aspergillus niger = test: Antifungal activity against Aspergillus niger ATCC 9029 up to 250 ug/mL by agar dilution method; format: functional, organism-based; in short: as §1
Aspergillus fumigatus = test: Antifungal activity against Aspergillus fumigatus ATCC 26934 up to 250 ug/mL by agar dilution method; format: functional, organism-based; in short: as §1
Aspergillus flavus = test: Antifungal activity against Aspergillus flavus ATCC 9170 up to 250 ug/mL by agar dilution method; format: functional, organism-based; in short: as §1
Microsporum canis = test: Antifungal activity against Microsporum canis C112 after 15 days by agar dilution method; format: functional; details: 360 h
In short: (§2)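 Dermatophytes were kept on Saboureaud dextrose agar slopes and subcultured every 15 days. Spore suspensions were set to 10⁶ CFU/mL, and 5 µL went into Saboureaud-chloramphenicol agar wells. Wells held twofold dilutions from DMSO stocks, final 0.10–250 µg/mL, DMSO ≤2%. Ketoconazole and amphotericin B were positive controls, with a drug-free blank. Incubation was at 30 °C for up to 15 days. MIC = lowest concentration with no visible growth.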

Nannizzia gypsea = test: Antifungal activity against Microsporum gypseum C115 after 15 days by agar dilution method; format: functional; details: 360 h; in short: as §2
[1] = tested on: Trichophyton mentagrophytes; test: Antifungal activity against Trichophyton mentagrophytes ATCC 9972 after 15 days by agar dilution method; format: functional; details: ATCC 9972, 360 h; in short: as §2
Trichophyton rubrum = test: Antifungal activity against Trichophyton rubrum C113 after 15 days by agar dilution method; format: functional; details: 360 h; in short: as §2
Epidermophyton floccosum = test: Antifungal activity against Epidermophyton floccosum C114 after 15 days by agar dilution method; format: functional; details: 360 h; in short: as §2

Structure (SMILES) | Activity (Candida albicans) | Activity (Saccharomyces cerevisiae) | Activity (Cryptococcus neoformans) | Activity (Aspergillus niger) | Activity (Aspergillus fumigatus) | Activity (Aspergillus flavus) | MIC (Microsporum canis) | MIC (Nannizzia gypsea) | MIC [1] | MIC (Trichophyton rubrum) | MIC (Epidermophyton floccosum)
C=CCc1cc(OC)c(OC(C)C(=O)c2cc(OC)c(OC)c(OC)c2)c(OC)c1 (racemic) | inactive | inactive | inactive | inactive | inactive | inactive | 250 µg/mL (≈ 600 µM) | > 250 µg/mL | > 250 µg/mL | > 250 µg/mL | > 250 µg/mL
C/C=C/c1ccc(OC(C)C(=O)c2ccc(OC)c(OC)c2)c(OC)c1 (racemic) | inactive | inactive | inactive | inactive | inactive | inactive | > 250 µg/mL | 250 µg/mL (≈ 701 µM) | > 250 µg/mL | > 250 µg/mL | > 250 µg/mL
C=CCc1ccc(O[C@H](C)[C@@H](O)c2ccc(OC)c(OC)c2)c(OC)c1 (racemic) | inactive | inactive | inactive | inactive | inactive | inactive | 250 µg/mL (≈ 697 µM) | > 250 µg/mL | > 250 µg/mL | 250 µg/mL (≈ 697 µM) | 15 µg/mL (≈ 41.8 µM)
C=CCc1cc(OC)c(OC(C)C(=O)c2ccc3c(c2)OCO3)c(OC)c1 (racemic) | inactive | inactive | inactive | inactive | inactive | inactive | > 250 µg/mL | 250 µg/mL (≈ 675 µM) | > 250 µg/mL | > 250 µg/mL | > 250 µg/mL
C=CCc1ccc(O[C@@H](C)[C@@H](O)c2ccc(OC)c(OC)c2)c(OC)c1 (racemic) | inactive | inactive | inactive | inactive | inactive | inactive | 20 µg/mL (≈ 55.8 µM) | 60 µg/mL (≈ 167 µM) | 40 µg/mL (≈ 112 µM) | 20 µg/mL (≈ 55.8 µM) | 25 µg/mL (≈ 69.7 µM)
C=CCc1ccc(OC(C)C(=O)c2ccc(OC)c(OC)c2)c(OC)c1 (racemic) | inactive | inactive | inactive | inactive | inactive | inactive | 250 µg/mL (≈ 701 µM) | 250 µg/mL (≈ 701 µM) | > 250 µg/mL | 250 µg/mL (≈ 701 µM) | 250 µg/mL (≈ 701 µM)
C[C@@H]1[C@H](O)[C@@H](C)/C=C/C=C/C=C/C=C/C=C/C=C/C=C/[C@H](O[C@@H]2O[C@H](C)[C@@H](O)[C@H](N)[C@@H]2O)C[C@@H]2O[C@](O)(C[C@@H](O)C[C@@H](O)[C@H](O)CC[C@@H](O)C[C@@H](O)CC(=O)O[C@H]1C)C[C@H](O)[C@H]2C(=O)O [AMPHOTERICIN B] | – | – | – | – | – | – | – | – | – | – | 0.3 µg/mL (≈ 0.325 µM)
CC(=O)N1CCN(c2ccc(OCC3COC(Cn4ccnc4)(c4ccc(Cl)cc4Cl)O3)cc2)CC1 (stereo not given) [KETOCONAZOLE] | – | – | – | – | – | – | – | – | – | – | 15 µg/mL (≈ 28.2 µM)
C=CCc1cc(OC)c(OC(C)C(=O)c2ccc(OC)c(OC)c2)c(OC)c1 (racemic) | inactive | inactive | inactive | inactive | inactive | inactive | 250 µg/mL (≈ 647 µM) | > 250 µg/mL | > 250 µg/mL | > 250 µg/mL | > 250 µg/mL
C/C=C/c1ccc(O[C@H](C)[C@@H](O)c2ccc(OC)c(OC)c2)c(OC)c1 (racemic) | inactive | inactive | inactive | inactive | inactive | inactive | 50 µg/mL (≈ 139 µM) | 50 µg/mL (≈ 139 µM) | 150 µg/mL (≈ 418 µM) | 20 µg/mL (≈ 55.8 µM) | 70 µg/mL (≈ 195 µM)
